Assay results published in ChEMBL document CHEMBL1687824, “Overexpression of patA and patB, which encode ABC transporters, is associated with fluoroquinolone resistance in clinical isolates of Streptococcus pneumoniae” (2011).
In brackets after ≈: the same amount, converted by molar mass.

Assays:
Assay type in all cases: functional
Streptococcus pneumoniae [1] = assay: Antibacterial activity against Streptococcus pneumoniae M307 overexpressing patA, patB and inactivated patB with single mutation by standardized agar doubling dilution method
Summary of the method: (§1)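 MICs determined by BSAC standardized agar doubling dilution. Strains were grown in brain heart infusion broth for 24 h at 37°C in 5% CO2. Inhibitor arms had reserpine at 20 μg/ml or sodium orthovanadate at 50 μM in the agar. Mutants were made by transforming magellan2 insertion amplimers into clinical isolates and selecting on spectinomycin 100 mg/liter, with a no-DNA spontaneous-mutation control.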

Streptococcus pneumoniae [2] = assay: Antibacterial activity against fluoroquinolone, dye-resistant Streptococcus pneumoniae M74 overexpressing patA, patB by standardized agar doubling dilution method in presence of 20 ug/ml reserpine efflux pump inhibitor
Summary of the method: (§2)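 MIC by agar doubling dilution following BSAC guidelines. Strains grown in brain heart infusion broth 24 h at 37°C in 5% CO2. Where an efflux pump inhibitor applies, MIC redetermined with reserpine at 20 μg/ml or sodium orthovanadate at 50 μM. Synergy taken as a fall in MIC of ≥2 dilutions with inhibitor present. Dye resistance defined relative to R6 (both dyes ≥2 dilutions higher).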

Streptococcus pneumoniae [3] = assay: Antibacterial activity against Streptococcus pneumoniae M310 overexpressing patA, patB and inactivated patB with single mutation by standardized agar doubling dilution method; summary of the method: as §1
Streptococcus pneumoniae [4] = assay: Antibacterial activity against Streptococcus pneumoniae M86A overexpressing patA, patB and inactivated patA with single mutation by standardized agar doubling dilution method
Summary of the method: (§3)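 MICs were determined by agar doubling dilution following BSAC guidelines, with no efflux inhibitor. Strains were grown in brain heart infusion broth for 24 h at 37°C in 5% CO2. Species identity was confirmed by Gram stain, optochin sensitivity and capsule test. Control strain R6 was tested alongside.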

Streptococcus pneumoniae [5] = assay: Antibacterial activity against Streptococcus pneumoniae M303 overexpressing patA, patB and inactivated patA with single mutation by standardized agar doubling dilution method in presence of 20 ug/ml reserpine efflux pump inhibitor; summary of the method: as §1
Streptococcus pneumoniae [6] = assay: Antibacterial activity against Streptococcus pneumoniae M300 overexpressing patA, patB and inactivated patA with single mutation by standardized agar doubling dilution method; summary of the method: as §1
Streptococcus pneumoniae [7] = assay: Antibacterial activity against fluoroquinolone, dye-susceptible Streptococcus pneumoniae by standardized agar doubling dilution method; summary of the method: as §2
Streptococcus pneumoniae [8] = assay: Antibacterial activity against dye-resistant Streptococcus pneumoniae M46 DR overexpressing patA, patB by standardized agar doubling dilution method; summary of the method: as §3
Streptococcus pneumoniae [9] = assay: Antibacterial activity against Streptococcus pneumoniae M298 overexpressing patA, patB and inactivated patA with single mutation by standardized agar doubling dilution method in presence of 20 ug/ml reserpine efflux pump inhibitor; summary of the method: as §1
Streptococcus pneumoniae [10] = assay: Antibacterial activity against Streptococcus pneumoniae M55B overexpressing patA, patB and inactivated patB with single mutation by standardized agar doubling dilution method in presence of 50 uM sodium orthovanadate efflux pump inhibitor
Summary of the method: (§4)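 MICs were determined by BSAC agar doubling dilution in the presence of sodium orthovanadate at 50 μM. Cultures were grown in BHI broth for 24 h at 37°C in 5% CO2, with R6 as control. Synergy was defined as an MIC reduction of ≥2 dilutions with the inhibitor present.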

Streptococcus pneumoniae [11] = assay: Antibacterial activity against fluoroquinolone, dye-resistant Streptococcus pneumoniae M297 overexpressing patA, patB by standardized agar doubling dilution method; summary of the method: as §2
Streptococcus pneumoniae [12] = assay: Antibacterial activity against wild type Streptococcus pneumoniae M3 NCTC 7466 type 2 by standardized agar doubling dilution method; summary of the method: as §2
Streptococcus pneumoniae [13] = assay: Antibacterial activity against Streptococcus pneumoniae M50B overexpressing patA, patB and inactivated patB with single mutation by standardized agar doubling dilution method in presence of 50 uM sodium orthovanadate efflux pump inhibitor; summary of the method: as §4
Streptococcus pneumoniae [14] = assay: Antibacterial activity against Streptococcus pneumoniae M45B overexpressing patA, patB and inactivated patB with single mutation by standardized agar doubling dilution method in presence of 20 ug/ml reserpine efflux pump inhibitor
Summary of the method: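 MICs were determined by BSAC agar doubling dilution in the presence of reserpine at 20 μg/ml. Strains were grown in BHI broth for 24 h at 37°C in 5% CO2, with R6 as control. Synergy was defined as an MIC drop of ≥2 dilutions with the inhibitor.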

Streptococcus pneumoniae [15] = assay: Antibacterial activity against Streptococcus pneumoniae M318 overexpressing patA, patB and inactivated patA with single mutation by standardized agar doubling dilution method in presence of 50 uM sodium orthovanadate efflux pump inhibitor; summary of the method: as §4
Streptococcus pneumoniae [16] = assay: Antibacterial activity against Streptococcus pneumoniae M311 overexpressing patA, patB and inactivated patA with single mutation by standardized agar doubling dilution method in presence of 20 ug/ml reserpine efflux pump inhibitor; summary of the method: as §1
Streptococcus pneumoniae [17] = assay: Antibacterial activity against Streptococcus pneumoniae M306 overexpressing patA, patB and inactivated patB with single mutation by standardized agar doubling dilution method in presence of 50 uM sodium orthovanadate efflux pump inhibitor; summary of the method: as §1
Streptococcus pneumoniae [18] = assay: Antibacterial activity against Streptococcus pneumoniae M315 overexpressing patA, patB and inactivated patA with single mutation by standardized agar doubling dilution method in presence of 50 uM sodium orthovanadate efflux pump inhibitor; summary of the method: as §4
Streptococcus pneumoniae [19] = assay: Antibacterial activity against fluoroquinolone-resistant Streptococcus pneumoniae M97 FQ-R overexpressing patA, patB by standardized agar doubling dilution method in presence of 50 uM sodium orthovanadate efflux pump inhibitor
Summary of the method: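 MIC by agar doubling dilution per BSAC guidelines; strains pregrown in brain heart infusion broth 24 h, 37°C, 5% CO2. MICs measured alone and with efflux pump inhibitors reserpine (20 μg/ml) or sodium orthovanadate (50 μM); synergy defined as ≥2-dilution MIC reduction in presence of inhibitor.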

Streptococcus pneumoniae [20] = assay: Antibacterial activity against Streptococcus pneumoniae M308 overexpressing patA, patB and inactivated patB with single mutation by standardized agar doubling dilution method in presence of 20 ug/ml reserpine efflux pump inhibitor; summary of the method: as §1
Streptococcus pneumoniae [21] = assay: Antibacterial activity against fluoroquinolone, dye-resistant Streptococcus pneumoniae M87 overexpressing patA, patB by standardized agar doubling dilution method in presence of 20 ug/ml reserpine efflux pump inhibitor; summary of the method: as §2
Streptococcus pneumoniae [22] = assay: Antibacterial activity against fluoroquinolone-resistant Streptococcus pneumoniae M98 FQ-R overexpressing patA, patB by standardized agar doubling dilution method in presence of 50 uM sodium orthovanadate efflux pump inhibitor
Summary of the method: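 Clinical S. pneumoniae isolates grown in BHI broth 24 h at 37°C in 5% CO2. MICs by agar doubling dilution per BSAC guidelines, alone or with efflux inhibitor reserpine (20 μg/ml) or sodium orthovanadate (50 μM). Synergy defined as ≥2-dilution MIC reduction in presence of inhibitor.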

Streptococcus pneumoniae [23] = assay: Antibacterial activity against dye-resistant Streptococcus pneumoniae M55 DR overexpressing patA, patB by standardized agar doubling dilution method; summary of the method: as §3
Streptococcus pneumoniae [24] = assay: Antibacterial activity against Streptococcus pneumoniae M309 overexpressing patA, patB and inactivated patB with single mutation by standardized agar doubling dilution method in presence of 50 uM sodium orthovanadate efflux pump inhibitor; summary of the method: as §1
Streptococcus pneumoniae [25] = assay: Antibacterial activity against Streptococcus pneumoniae M318 overexpressing patA, patB and inactivated patA with single mutation by standardized agar doubling dilution method; summary of the method: as §3
Streptococcus pneumoniae [26] = assay: Antibacterial activity against Streptococcus pneumoniae M316 overexpressing patA, patB and inactivated patA with single mutation by standardized agar doubling dilution method; summary of the method: as §3
Streptococcus pneumoniae [27] = assay: Antibacterial activity against Streptococcus pneumoniae M86B overexpressing patA, patB and inactivated patB with single mutation by standardized agar doubling dilution method; summary of the method: as §3
Streptococcus pneumoniae [28] = assay: Antibacterial activity against fluoroquinolone-resistant Streptococcus pneumoniae by standardized agar doubling dilution method in presence of 20 ug/ml reserpine efflux pump inhibitor; summary of the method: as §2

O=C(O)c1cn(C2CC2)c2cc(N3CCNCC3)c(F)cc2c1=O [CIPROFLOXACIN]
MIC (Streptococcus pneumoniae [1]): 8 µg/mL (≈ 24.1 µM)
MIC (Streptococcus pneumoniae [2]): 32 µg/mL
MIC (Streptococcus pneumoniae [3]): 4 µg/mL (≈ 12.1 µM)
MIC (Streptococcus pneumoniae [4]): 1 µg/mL (≈ 3.02 µM)
MIC (Streptococcus pneumoniae [5]): 1 µg/mL
MIC (Streptococcus pneumoniae [6]): 2 µg/mL (≈ 6.04 µM)
MIC (Streptococcus pneumoniae [7]): 0.25 µg/mL (≈ 0.754 µM)
MIC90 (Streptococcus pneumoniae [7]): 0.25 µg/mL (≈ 0.754 µM)
MIC (Streptococcus pneumoniae [8]): 0.25 µg/mL (≈ 0.754 µM)
MIC (Streptococcus pneumoniae [9]): 8 µg/mL
MIC (Streptococcus pneumoniae [10]): 2 µg/mL
MIC (Streptococcus pneumoniae [11]): 8 µg/mL (≈ 24.1 µM)
MIC (Streptococcus pneumoniae [12]): 1 µg/mL (≈ 3.02 µM)
MIC (Streptococcus pneumoniae [13]): 4 µg/mL
MIC (Streptococcus pneumoniae [14]): 1 µg/mL
MIC (Streptococcus pneumoniae [15]): 16 µg/mL
MIC (Streptococcus pneumoniae [16]): 4 µg/mL
MIC (Streptococcus pneumoniae [17]): 4 µg/mL
MIC (Streptococcus pneumoniae [18]): 0.12 µg/mL
MIC (Streptococcus pneumoniae [19]): 8 µg/mL
MIC (Streptococcus pneumoniae [20]): 1 µg/mL
MIC (Streptococcus pneumoniae [21]): 8 µg/mL
MIC (Streptococcus pneumoniae [22]): 32 µg/mL
MIC (Streptococcus pneumoniae [23]): 0.25 µg/mL (≈ 0.754 µM)
MIC (Streptococcus pneumoniae [24]): 2 µg/mL
MIC (Streptococcus pneumoniae [25]): 16 µg/mL (≈ 48.3 µM)
MIC (Streptococcus pneumoniae [26]): 8 µg/mL (≈ 24.1 µM)
MIC (Streptococcus pneumoniae [27]): 1 µg/mL (≈ 3.02 µM)
MIC90 (Streptococcus pneumoniae [28]): 4 µg/mL

CC[n+]1c(-c2ccccc2)c2cc(N)ccc2c2ccc(N)cc21.[Br-] [HOMIDIUM BROMIDE]
MIC (Streptococcus pneumoniae [1]): 2 µg/mL
MIC (Streptococcus pneumoniae [2]): 0.5 µg/mL
MIC (Streptococcus pneumoniae [3]): 16 µg/mL
MIC (Streptococcus pneumoniae [4]): 0.5 µg/mL
MIC (Streptococcus pneumoniae [5]): 0.5 µg/mL
MIC (Streptococcus pneumoniae [6]): 0.5 µg/mL
MIC90 (Streptococcus pneumoniae [7]): 2 µg/mL
MIC (Streptococcus pneumoniae [8]): 16 µg/mL
MIC (Streptococcus pneumoniae [9]): 0.5 µg/mL
MIC (Streptococcus pneumoniae [10]): 0.5 µg/mL
MIC (Streptococcus pneumoniae [11]): 8 µg/mL
MIC (Streptococcus pneumoniae [12]): 2 µg/mL
MIC (Streptococcus pneumoniae [13]): 0.5 µg/mL
MIC (Streptococcus pneumoniae [14]): 0.5 µg/mL
MIC (Streptococcus pneumoniae [15]): 0.5 µg/mL
MIC (Streptococcus pneumoniae [16]): 0.5 µg/mL
MIC (Streptococcus pneumoniae [17]): 0.5 µg/mL
MIC (Streptococcus pneumoniae [18]): 0.25 µg/mL
MIC (Streptococcus pneumoniae [19]): 1 µg/mL
MIC (Streptococcus pneumoniae [20]): 0.25 µg/mL
MIC (Streptococcus pneumoniae [21]): 0.5 µg/mL
MIC (Streptococcus pneumoniae [22]): 1 µg/mL
MIC (Streptococcus pneumoniae [23]): 16 µg/mL
MIC (Streptococcus pneumoniae [24]): 8 µg/mL
MIC (Streptococcus pneumoniae [25]): 0.5 µg/mL
MIC (Streptococcus pneumoniae [26]): 0.25 µg/mL
MIC (Streptococcus pneumoniae [27]): 0.5 µg/mL
MIC90 (Streptococcus pneumoniae [28]): 0.5 µg/mL
